Tn6 DDE FP: DD(E)-Tn6 binding inhibition, primary FP screen. P02675. Fibrin DD(E) TRITC-Tn6 fluorescence polarization displacement. inhibition, % at 8.3 µM. 370,000 tested, 0.21% active. AID 720509;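 active = inhibition above a per-campaign cutoff: mean of compounds within control limits plus 3 SD, cut at about 15% in these data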
Target sequence (P02675 whole entry, looked up): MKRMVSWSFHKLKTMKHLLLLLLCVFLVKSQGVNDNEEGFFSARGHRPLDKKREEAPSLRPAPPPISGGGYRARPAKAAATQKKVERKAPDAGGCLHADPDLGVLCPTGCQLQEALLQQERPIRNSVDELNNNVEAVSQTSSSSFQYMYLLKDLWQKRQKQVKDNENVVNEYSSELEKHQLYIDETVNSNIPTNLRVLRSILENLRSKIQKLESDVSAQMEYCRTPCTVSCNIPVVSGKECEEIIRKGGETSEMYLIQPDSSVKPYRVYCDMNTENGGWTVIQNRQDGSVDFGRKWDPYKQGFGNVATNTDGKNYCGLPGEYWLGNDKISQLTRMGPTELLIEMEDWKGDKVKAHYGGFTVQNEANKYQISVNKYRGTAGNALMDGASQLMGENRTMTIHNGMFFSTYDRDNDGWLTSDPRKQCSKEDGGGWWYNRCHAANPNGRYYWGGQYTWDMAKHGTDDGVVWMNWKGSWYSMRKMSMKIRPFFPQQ
PLC-gamma1 inh: inhibitors of human phospholipase C gamma1 | P19174 | purified PLC-gamma1, fluorogenic substrate, fluorescence | inhibition, % at 12.2 µM | 370,000 tested, 0.84% active | AID 720700
PLC-beta3 inh: blocks human PLC-beta3 enzyme activity; Q01970; Purified PLC-beta3, fluorogenic substrate, fluorescence; inhibition, % at 12.2 µM; 370,000 tested, 0.18% active; in the data active = inhibition above about 11%
ADAM17 inh: ADAM17 inhibition, QFRET primary screen; P78536; recombinant ADAM17, EDANS/DABCYL FRET peptide cleavage; inhibition, % at 6.95 µM; 370,000 tested, 0.83% active; AID 720648;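 active = inhibition above the mean of compounds lying between control limits plus 3 SD, set per campaign, cut at about 8.5% in these data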
ADAM10 inh: inhibitors of human ADAM10. O14672. recombinant ADAM10, EDANS/DABCYL FRET peptide cleavage, 3 h. inhibition, % at 7 µM. 370,000 tested, 0.62% active. AID 720582;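 active = inhibition above a per-campaign cutoff equal to the mean of compounds falling between control-based bounds plus 3 SD, cut at about 20% in these data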
DDE Tn7 FP inh: DD(E)-Tn7 binding inhibition, primary FP screen; P02675; FP displacement of FITC-Tn7 peptide from fibrin DD(E); 0% = median of compound wells per plate; inhibition, % at 8.3 µM; 370,000 tested, 0.13% active; AID 720508;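 active = inhibition above the mean of compounds falling within the control limits plus 3 SD of them, cut at about 14% in these data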
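Test system: human clot-derived fibrin DD(E) complex / Quantity: 2 µM final DD(E) protein / Incubation: 10 min plus 3 h, room temperature / Measured by: fluorescence polarization / Benchmarks: high control of 10 µM Aha-Tn7 peptide / Replicates: singlicate testing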
ADAM10 confirm: human ADAM10 inhibition, confirmation; 2,100 tested, 1% active; ADAM10 QFRET peptide cleavage, EDANS fluorescence; shares compounds with ADAM10 inh; inhibition, % at 6.95 µM; AID 743208;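 active = inhibition above about 20% chosen separately for each screening run, limit read from the data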
ADAM17 counter: counter-screen for ADAM10 exosite inhibitors: inhibitors of human ADAM17. inhibition, % at 6.95 µM. shares compounds with ADAM10 inh. ADAM17 QFRET peptide cleavage, EDANS fluorescence. 2,100 tested, 0.5% active;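 active = mean triplicate inhibition above the solvent-only control wells' mean plus 3 SD, cut at about 12% in these data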
ADAM10 counter: counter-screen for ADAM17 exosite inhibitors: inhibitors of human ADAM10 | shares compounds with ADAM17 inh | recombinant ADAM10, EDANS/DABCYL FRET peptide cleavage, 3 h | inhibition, % at 6.95 µM | 2,900 tested, 47% active | AID 743256;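 active = mean inhibition over the triplicate runs exceeds the activity threshold set in the earlier primary screen, cut at about 20% in these data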
ADAM17 confirm: human ADAM17 inhibition, confirmation; inhibition, % at 6.95 µM; 2,900 tested, 65% active; recombinant ADAM17, EDANS/DABCYL QFRET peptide cleavage; shares compounds with ADAM17 inh; AID 743257;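 active = mean inhibition across replicates above the hit cutoff set in the primary screen, cut at about 8.5% in these data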
PLCg1 ctr: inhibits human PLC-gamma1 in PLC-beta3 counter-screen; shares compounds with PLC-gamma1 inh; purified PLC-gamma1, fluorogenic substrate, fluorescence; inhibition, % at 12.3 µM; 3,300 tested, 3.1% active; AID 743258
PLCb3 confirm: confirmation of human PLC-beta3 inhibitors | inhibition, % at 12.3 µM | 3,300 tested, 1% active | shares compounds with PLC-gamma1 inh | purified PLC-beta3, fluorogenic substrate fluorescence; in the data active = inhibition above about 11%
A number is an active result; ! = repeats disagree. Most compounds without a hit are left out; they make up all but 2.3% or so of the library. Cut-off read from the data, not from the text of the source, unless noted: active = inhibition above about 9.5%; inactive = the rest.

`O=C(Nc1ccc(C(F)(F)F)cc1[N+](=O)[O-])O[C@H]1[C@H](Cc2ccccc2)NS(=O)(=O)[C@H]2C[C@@H]3C=C[C@]12O3` gave Tn6 DDE FP inactive, PLC-gamma1 inh 12.0, PLC-beta3 inh inactive, ADAM17 inh 13.6, ADAM10 inh 28.6, DDE Tn7 FP inh inactive, ADAM10 confirm inactive, ADAM17 counter inactive, ADAM10 counter inactive, ADAM17 confirm inactive, PLCg1 ctr inactive and PLCb3 confirm inactive.
`O=C(NCCC1=CCCCC1)c1ccc2c(c1)N(Cc1ccccc1)C(=O)CS2` gave Tn6 DDE FP inactive, PLC-gamma1 inh 10.8, PLC-beta3 inh inactive, ADAM17 inh 16.9, ADAM10 inh 27.2, DDE Tn7 FP inh inactive, ADAM10 confirm inactive, ADAM17 counter inactive, ADAM10 counter 25.8, ADAM17 confirm 13.3, PLCg1 ctr inactive and PLCb3 confirm inactive.
`CCOc1ccc(C(=O)Nc2cc(-c3nc4ccccc4[nH]3)ccc2C)cc1[N+](=O)[O-]` gave Tn6 DDE FP inactive, PLC-gamma1 inh inactive, PLC-beta3 inh inactive, ADAM17 inh inactive, ADAM10 inh inactive and DDE Tn7 FP inh inactive.
`Nc1cc(Cl)ccc1Oc1ccc2ccccc2c1` gave Tn6 DDE FP inactive, PLC-gamma1 inh 13.8, PLC-beta3 inh inactive, ADAM17 inh 16.8, ADAM10 inh 29.0, DDE Tn7 FP inh inactive, ADAM10 confirm inactive, ADAM17 counter inactive, ADAM10 counter inactive, ADAM17 confirm 11.7, PLCg1 ctr inactive and PLCb3 confirm inactive.
For Cc1cccc(-c2cccc3c4c([nH]c23)[C@@H]2C[C@H](N(C)C(=O)Nc3ccccc3C)[C@H]([C@H](C)O)C(=O)N2CC4)c1 the results were Tn6 DDE FP inactive, PLC-gamma1 inh inactive, PLC-beta3 inh inactive, ADAM17 inh inactive, ADAM10 inh inactive and DDE Tn7 FP inh inactive.
COc1ccc(OCc2nn3c(-c4ccco4)nnc3s2)cc1 was read as Tn6 DDE FP inactive, PLC-gamma1 inh inactive, PLC-beta3 inh inactive, ADAM17 inh inactive, ADAM10 inh inactive and DDE Tn7 FP inh inactive.
Screening COc1ccccc1C(=O)Nc1ccc(C)cc1C(=O)c1ccccc1 returned Tn6 DDE FP inactive, PLC-gamma1 inh 9.7, PLC-beta3 inh inactive, ADAM17 inh inactive, ADAM10 inh 21.5, DDE Tn7 FP inh inactive, ADAM10 confirm inactive, ADAM17 counter inactive, PLCg1 ctr inactive and PLCb3 confirm inactive.
Screening COc1ccc(C(=O)NCCN2C(=O)C3C4C=CC(C4)C3C2=O)cc1OC (centres undefined) returned Tn6 DDE FP inactive, PLC-gamma1 inh inactive, PLC-beta3 inh inactive, ADAM17 inh inactive, ADAM10 inh inactive and DDE Tn7 FP inh inactive.
For CC(C)(C)NC(=O)[C@@H]1C[C@@H]2CCCC[C@@H]2CN1C[C@@H](O)[C@H](Cc1ccccc1)NC(=O)[C@H](CC(N)=O)NC(=O)c1ccc2ccccc2n1 the results were Tn6 DDE FP inactive, PLC-gamma1 inh 9.7!, PLC-beta3 inh inactive, ADAM17 inh inactive, ADAM10 inh 26.3!, DDE Tn7 FP inh inactive, ADAM10 confirm inactive, ADAM17 counter inactive, PLCg1 ctr inactive and PLCb3 confirm inactive.
Screening CN(C)C(=O)c1ccccc1Sc1ccc(Cl)cc1Cl returned Tn6 DDE FP inactive, PLC-gamma1 inh inactive, PLC-beta3 inh inactive, ADAM17 inh inactive, ADAM10 inh inactive and DDE Tn7 FP inh inactive.
`CCC(C(=O)NCc1ccco1)N(C(=O)CNS(=O)(=O)c1ccccc1)C1CCCCC1` (centres undefined) gave Tn6 DDE FP inactive, PLC-gamma1 inh inactive, PLC-beta3 inh inactive, ADAM17 inh inactive, ADAM10 inh inactive and DDE Tn7 FP inh inactive.
Cc1ccc(-n2c(SCC(=O)Nc3ccccc3-c3ccccc3)nnc2-c2cnccn2)cc1 was read as Tn6 DDE FP inactive, PLC-gamma1 inh inactive, PLC-beta3 inh inactive, ADAM17 inh inactive, ADAM10 inh inactive and DDE Tn7 FP inh inactive.
`COc1ccc(-n2c(SCC(=O)Nc3ccc(S(=O)(=O)Nc4nccs4)cc3)nnc2-c2ccccc2)cc1` gave Tn6 DDE FP inactive, PLC-gamma1 inh inactive, PLC-beta3 inh inactive, ADAM17 inh inactive, ADAM10 inh inactive and DDE Tn7 FP inh inactive.
COC(=O)[C@]12C[C@H](CC(=O)NCCc3ccccc3OC)C(=O)N(CCc3ccc(OC)c(OC)c3)C1=C[C@H](COCc1ccccc1)O[C@@H]2C was read as Tn6 DDE FP inactive, PLC-gamma1 inh 13.4, PLC-beta3 inh inactive, ADAM17 inh inactive, ADAM10 inh 20.9, DDE Tn7 FP inh inactive, ADAM10 confirm inactive, ADAM17 counter inactive, PLCg1 ctr inactive and PLCb3 confirm inactive.
For CC(C)NC(=O)CSc1ccccc1C(=O)N1CCN(S(=O)(=O)/C=C/c2ccccc2)CC1 the results were Tn6 DDE FP inactive, PLC-gamma1 inh inactive, PLC-beta3 inh inactive, ADAM17 inh inactive, ADAM10 inh inactive and DDE Tn7 FP inh inactive.
`N#C/C(=C\c1ccccc1)C(=O)NNS(=O)(=O)c1cccc([N+](=O)[O-])c1` gave Tn6 DDE FP inactive, PLC-gamma1 inh 11.0, PLC-beta3 inh inactive, ADAM17 inh 34.8, ADAM10 inh 69.3, DDE Tn7 FP inh inactive, ADAM10 confirm inactive, ADAM17 counter inactive, ADAM10 counter inactive, ADAM17 confirm inactive, PLCg1 ctr inactive and PLCb3 confirm inactive.
O=C(Nc1cc(Cl)ccc1O)C1CC(c2c(F)cccc2Cl)=NO1 (centres undefined) was read as Tn6 DDE FP inactive, PLC-gamma1 inh 10.1, PLC-beta3 inh inactive, ADAM17 inh 9.6, ADAM10 inh 25.9, DDE Tn7 FP inh inactive, ADAM10 confirm inactive, ADAM17 counter inactive, ADAM10 counter inactive, ADAM17 confirm 11.7, PLCg1 ctr inactive and PLCb3 confirm inactive.

Assay outcomes deposited in PubChem by The Scripps Research Institute Molecular Screening Center.
